High-throughput results deposited in PubChem BioAssay by several laboratories.
KCC2 mod = modulates chloride dependent transport by human KCC2 | 2.2% of 190,000 active | KCC2 cells, thallium flux FluoZin-2 fluorescence | Q9H2X9 | B-score of Tl+ flux slope (higher = more flux/activation; lower = inhibition) at 10 µM;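 active = thallium flux slope and its plate-corrected score both differing from the plate sample mean at a set confidence after two filtering rounds, in either direction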;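 note: slope of fluorescence scaled to starting intensity during 10 to 20 s after thallium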
ABCB1 block = human ABCB1 inhibition, ABCG2 as counter-screen | CCRF-Adr cells, JC-1 efflux, flow cytometry | inhibition, % at 6.6 µM | 0.067% of 190,000 active; in the data active = inhibition above about 40%;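 note: higher value means more JC-1 retained so stronger ABCB1 efflux block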
Target sequence (P08183 whole entry, looked up): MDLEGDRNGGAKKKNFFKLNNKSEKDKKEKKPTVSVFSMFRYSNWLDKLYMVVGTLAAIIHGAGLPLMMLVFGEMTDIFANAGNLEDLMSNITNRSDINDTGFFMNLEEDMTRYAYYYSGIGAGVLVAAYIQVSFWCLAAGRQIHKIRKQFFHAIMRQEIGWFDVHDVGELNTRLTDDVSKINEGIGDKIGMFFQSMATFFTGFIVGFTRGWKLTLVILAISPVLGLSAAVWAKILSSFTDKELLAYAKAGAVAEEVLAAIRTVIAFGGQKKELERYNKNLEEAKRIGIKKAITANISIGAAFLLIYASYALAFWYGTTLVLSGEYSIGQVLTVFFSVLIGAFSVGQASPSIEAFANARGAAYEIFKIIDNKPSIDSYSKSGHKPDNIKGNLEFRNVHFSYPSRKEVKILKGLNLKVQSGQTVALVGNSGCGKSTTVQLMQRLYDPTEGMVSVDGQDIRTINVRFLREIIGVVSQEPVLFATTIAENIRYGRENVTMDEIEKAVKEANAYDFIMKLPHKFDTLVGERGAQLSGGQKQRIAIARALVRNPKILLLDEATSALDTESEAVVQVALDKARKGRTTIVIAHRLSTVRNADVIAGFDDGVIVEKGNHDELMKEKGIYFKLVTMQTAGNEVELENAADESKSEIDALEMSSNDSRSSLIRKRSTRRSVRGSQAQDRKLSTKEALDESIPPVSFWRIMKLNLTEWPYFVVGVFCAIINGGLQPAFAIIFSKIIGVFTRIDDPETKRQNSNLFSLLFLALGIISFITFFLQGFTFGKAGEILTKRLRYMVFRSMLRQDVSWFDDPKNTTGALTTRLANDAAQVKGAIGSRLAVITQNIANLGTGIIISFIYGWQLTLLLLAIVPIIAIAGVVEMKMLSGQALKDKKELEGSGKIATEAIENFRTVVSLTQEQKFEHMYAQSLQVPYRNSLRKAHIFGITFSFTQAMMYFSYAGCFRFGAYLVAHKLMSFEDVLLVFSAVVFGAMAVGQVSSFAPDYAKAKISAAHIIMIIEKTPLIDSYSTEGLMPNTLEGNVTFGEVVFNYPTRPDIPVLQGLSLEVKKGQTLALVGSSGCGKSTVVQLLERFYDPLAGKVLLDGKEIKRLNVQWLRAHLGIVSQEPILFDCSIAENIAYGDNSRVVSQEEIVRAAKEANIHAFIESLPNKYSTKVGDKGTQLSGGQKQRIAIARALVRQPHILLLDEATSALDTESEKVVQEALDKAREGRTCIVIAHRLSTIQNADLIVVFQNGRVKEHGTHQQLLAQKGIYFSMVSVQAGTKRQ
ABCG2 block = blocks JC-1 efflux by human ABCG2 transporter; AID 1325; inhibition, % at 6.6 µM; 0.1% of 190,000 active; Q9UNQ0; IgMXP3 cells, flow cytometry;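 active = inhibition above 80%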
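Test system: IgMXP3 (ABCG2) plus far-red-tagged CCRF-Adr (ABCB1) cells. Reagent: JC-1 dye as substrate. Timing: 10 min exposure at 25 °C with rotation, no wash. Measured by: flow cytometric JC-1 green MFI at 530 nm. Read-out: percent efflux inhibition, scaled nicardipine 100% to DMSO 0%. Control set: nicardipine and DMSO wells.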
ROMK mod = human ROMK K+ channel modulation, primary screen; P48048; Tet-inducible ROMK, thallium flux fluorescence; actives lie on both sides; B-score at 10 µM; 2% of 130,000 active;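 active = signal ratio slope over the read window, or its plate-corrected B-score, at least 3 SD from the plate mean, either direction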;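 note: B-score of the F/F0 ratio slope over 7 to 12 s after thallium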
PMI act hi M6P = PMI (human) activation, high substrate; P34949; coupled PMI enzyme assay, resazurin fluorescence, 20 min; active compounds read high; 1 = untreated enzyme, 0 = substrate-free blank; activation factor at 20 µM; 0.34% of 190,000 active; AID 1216;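 active = activation factor of 2 or more at 20 µM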
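Material: human phosphomannose isomerase with PGI, G6PDH, diaphorase coupling enzymes. Quantity: 15 ng/mL PMI. Medium: HEPES pH 7.4 buffer with MgCl2 and Tween-20. Reagent: Near-saturating mannose-6-phosphate, 1.0 mM. Compound: 20 µM single dose. Times: enzyme reaction with compound 20 min at room temperature. Detection: resorufin fluorescence at Ex 544/Em 590 nm.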
PMI activator = activators of human phosphomannose isomerase; purified human PMI, coupled resazurin fluorescence, 20 min; active compounds read high; 1 = vehicle control, 0 substrate-free wells; activation factor at 20 µM; 0.005% of 190,000 active; AID 1214;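 active = activation factor of 2 or more at 20 µM, relative to plate controls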
KCC2 sec1 = KCC2 (human) modulation, secondary assay; normalised thallium flux (F/F0 slope) at 10 µM; shares compounds with KCC2 mod; 15% of 3,700 active; AID 1713; HEK293-KCC2, thallium flux, FluoZin2 fluorescence; active compounds read high;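 active = thallium flux slope above the same plate's solvent-only control mean plus 3 SD; inconclusive = the two replicate wells disagree; inactive = no significant difference from solvent-only control wells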
KCC2 bumet counter = bumetanide-insensitive thallium flux in KCC2 cells with ouabain, counter-screen; shares compounds with KCC2 mod; HEK293-KCC2 + bumetanide/ouabain, thallium flux FluoZin2; active compounds read high; normalized thallium flux at 10 µM; 49% of 3,700 active; AID 1714;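 active = thallium entry rate above the same plate's blocked-transporter control wells by more than 3 SD; inconclusive = the two repeat wells disagree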;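 note: raw slope of fluorescence over initial fluorescence between 10 and 20 s after thallium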
KCC2 sec2 = confirmation of human KCC2 transport modulators; shares compounds with KCC2 mod; HEK293-KCC2, thallium flux FluoZin2 fluorescence; actives lie on both sides; F/F0 rise rate, 10–20 s post-thallium; normalized thallium flux at 10 µM; 23% of 3,700 active;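 active = thallium flux slope more than 3 SD above or below the plate's solvent-only control mean, mostly below; inconclusive = the two repeat wells disagreed; inactive = no significant shift from solvent-only controls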
HEK counter1 = acts in parental HEK cells, KCC2 counter-screen; shares compounds with KCC2 mod; HEK293 parental cells, thallium flux FluoZin2, ouabain; baseline-ratio fluorescence slope, 10–20 s after thallium; thallium flux rate (normalised fluorescence) at 10 µM; 46% of 3,700 active; AID 1716;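 active = thallium flux rate significantly above the same plate's solvent-only control wells, beyond their mean plus 3 SD; inconclusive = the two replicate wells gave conflicting results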
KCC2 retest ouab = modulates human KCC2 on retest with ouabain. shares compounds with KCC2 mod. HEK293-KCC2, thallium flux FluoZin2 fluorescence; bidirectional: low = inhibitor, high = activator. raw Tl+ flux slope (below DMSO = inhibition, above = activation) at 10 µM. 48% of 3,700 active. AID 1717;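 active = thallium flux slope beyond 3 SD from same-plate DMSO control mean in most replicates, usually higher, sometimes lower; inconclusive = repeat tests gave conflicting results; inactive = no significant difference from controls in most replicates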;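 note: slope of initial-normalized fluorescence between seconds 10 and 20 after thallium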
HEK counter2 = acts in parental HEK cells, second KCC2 counter-screen; thallium flux slope at 10 µM; shares compounds with KCC2 mod; 33% of 3,700 active; HEK293 parental, thallium flux FluoZin-2 fluorescence slope;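 active = thallium flux slope above the same plate's solvent-control mean plus 3 SD in both duplicate wells; inconclusive = duplicate wells that disagreed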;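 note: run without ouabain in cells lacking the KCC2 cotransporter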
Of the large screens only hits and unclear results are named; the others gave an inactive call (follow-up assays come after a bar, where shown). This is a sample that favours compounds with a hit; in the whole collection about 3.3% have one here.

CC(/C=N/n1c(-c2cc(C)[nH]n2)n[nH]c1=S)=C\c1ccco1	none (no result: ABCB1 block, ABCG2 block, ROMK mod, PMI act hi M6P, PMI activator)
Cc1cc(C(=O)N[C@H](c2ccccc2)[C@@]2(C)C[C@@H]2[C@@H](C)C(=O)Nc2ccc3ccccc3c2)n(C)n1	none
O=c1/c(=C/c2ccc(O)cc2)sc2n1CCCN=2	none (no result: ROMK mod)
Cc1cc(S(=O)(=O)NCCN(C)C)c(C)s1	none (no result: KCC2 mod, ROMK mod)
CCOCCCn1c(=S)[nH]c2ncccc2c1=O	KCC2 mod 5.3 (no result: ROMK mod) | KCC2 sec1 inactive | KCC2 bumet counter 0.017 | KCC2 sec2 inactive | HEK counter1 0.018 | KCC2 retest ouab inconclusive | HEK counter2 0.021
O=C(OC(C(=O)NC1CCCC1)c1cccnc1)C1=Cc2ccccc2OC1 (configuration not stated)	KCC2 mod -3.2 (no result: ROMK mod) | KCC2 sec1 inactive | KCC2 bumet counter inconclusive | KCC2 sec2 inactive | HEK counter1 inactive | KCC2 retest ouab inactive | HEK counter2 inactive
O=C(NCc1ccc(-c2nc3ccccc3s2)cc1)c1ccco1	none
O=C(O)c1cccc(NC(=S)NC(=O)c2ccncc2)c1	none
CC(=O)c1sc2nc(C)cc(C)c2c1N	none (no result: KCC2 mod, ROMK mod)
COc1cccc(NC(=S)NN=C2CCC(C(C)(C)C)CC2)c1 (configuration not stated)	KCC2 mod 4.87, PMI act hi M6P 2.1 | KCC2 sec1 inactive | KCC2 bumet counter 0.00905 | KCC2 sec2 inactive | HEK counter1 0.0123 | KCC2 retest ouab inactive | HEK counter2 inactive
CN(CCC#N)C(=O)CC(Cc1ccccc1)C1CCOC(C)(C)C1 (configuration not stated)	none (no result: ABCB1 block, ABCG2 block, ROMK mod, PMI act hi M6P, PMI activator)
COc1cc(CO)ccc1OCc1nnnn1-c1ccc(C)cc1	none
O=C(c1ccc(Cl)cc1)c1cnc2ccccn12	KCC2 mod -3.39 | KCC2 sec1 inactive | KCC2 bumet counter inactive | KCC2 sec2 inactive | HEK counter1 inactive | KCC2 retest ouab inactive | HEK counter2 inactive
O=C(Nc1cccnc1)c1ccc(COc2ccccc2Br)o1	KCC2 mod -4.98 (no result: ROMK mod) | KCC2 sec1 inactive | KCC2 bumet counter inactive | KCC2 sec2 0.0223 | HEK counter1 inactive | KCC2 retest ouab inconclusive | HEK counter2 inactive
COc1ccc(S(=O)(=O)Nc2ccc(N3CCOCC3)nc2)cc1	none
N=c1c2c(-c3ccccc3)c(-c3ccccc3)n(Cc3ccco3)c2ncn1Cc1ccco1	none (no result: ROMK mod)
Cc1cccc(NC(=S)NNC(=O)c2cc3c(s2)CCC(C)C3)c1C (configuration not stated)	KCC2 mod 37 | KCC2 sec1 inactive | KCC2 bumet counter 0.08 | KCC2 sec2 0.061 | HEK counter1 0.064 | KCC2 retest ouab 0.062 | HEK counter2 0.059
O=C(Cc1ccc(F)cc1)Oc1ccc(C(=S)N2CCCC2)cc1	KCC2 mod -4.1 | KCC2 sec1 inconclusive | KCC2 bumet counter inconclusive | KCC2 sec2 0.022 | HEK counter1 inconclusive | KCC2 retest ouab 0.013 | HEK counter2 inactive
CCOc1cccc(C(=O)NC(=S)Nc2ccc3c(c2)OCCO3)c1	KCC2 mod 7.4 | KCC2 sec1 inactive | KCC2 bumet counter 0.012 | KCC2 sec2 inactive | HEK counter1 0.012 | KCC2 retest ouab inactive | HEK counter2 0.014
CSc1nc(C)cc(OCC#N)n1	none (no result: ROMK mod)
Cc1nc(Nc2ccc(Cl)cc2Cl)sc1C(=O)Nc1ccccc1	KCC2 mod 3.7 | KCC2 sec1 inactive | KCC2 bumet counter inactive | KCC2 sec2 inactive | HEK counter1 inactive | KCC2 retest ouab inactive | HEK counter2 inactive
COc1cc(NS(=O)(=O)c2cc(C)ccc2OC)c(OC)cc1Cl	none (no result: KCC2 mod, ROMK mod)
CCCCCC(=O)NNC(=O)c1c(O)c2ccccc2n(CC)c1=O	KCC2 mod 3.5 | KCC2 sec1 inactive | KCC2 bumet counter 0.014 | KCC2 sec2 inactive | HEK counter1 0.013 | KCC2 retest ouab inconclusive | HEK counter2 0.015
COC(=O)c1ccc(NC(=S)NC(=O)c2c(-c3ccccc3)noc2C)cc1	KCC2 mod 16.7 (no result: ABCB1 block, ABCG2 block, ROMK mod, PMI act hi M6P, PMI activator) | KCC2 sec1 inactive | KCC2 bumet counter 0.0232 | KCC2 sec2 inactive | HEK counter1 inconclusive | KCC2 retest ouab 0.0489 | HEK counter2 inactive
O=C(Nc1nnc(-c2cccnc2)o1)c1cccc(Cl)c1	KCC2 mod 14.3 | KCC2 sec1 inconclusive | KCC2 bumet counter 0.0271 | KCC2 sec2 inactive | HEK counter1 inconclusive | KCC2 retest ouab 0.0339 | HEK counter2 inactive
COC(=O)C1CCN(Cc2cn(-c3ccccc3)nc2-c2ccc3c(c2)OCO3)CC1	KCC2 mod -5.83 | KCC2 sec1 inactive | KCC2 bumet counter inactive | KCC2 sec2 inactive | HEK counter1 inactive | KCC2 retest ouab inactive | HEK counter2 inactive
Cc1cc(C)c(NC(=S)NC(=O)c2c(Cl)c(C)nn2C)c([N+](=O)[O-])c1	KCC2 mod 42 | KCC2 sec1 0.019 | KCC2 bumet counter 0.16 | KCC2 sec2 inconclusive | HEK counter1 0.047 | KCC2 retest ouab 0.061 | HEK counter2 0.016
Cc1cc(SCC(=O)NC(=O)NCc2ccco2)nc2c(C)cccc12	KCC2 mod 4.4 (no result: ROMK mod) | KCC2 sec1 inactive | KCC2 bumet counter 0.0063 | KCC2 sec2 inactive | HEK counter1 0.019 | KCC2 retest ouab inconclusive | HEK counter2 0.016
Cc1ccc(NC(=O)c2ccccc2NS(=O)(=O)c2ccc(Cl)s2)cc1	KCC2 mod -3.7 | KCC2 sec1 inactive | KCC2 bumet counter inconclusive | KCC2 sec2 0.022 | HEK counter1 inactive | KCC2 retest ouab inconclusive | HEK counter2 inactive
CC(=O)c1ccc(OCC(C)Oc2ccc(C#N)cc2)cc1 (configuration not stated)	none (no result: ABCB1 block, ABCG2 block, ROMK mod, PMI act hi M6P, PMI activator)
CCCCCCCCCC(=O)NNC(=O)c1c(O)c2ccccc2n(CC)c1=O	KCC2 mod 5.2 | KCC2 sec1 inactive | KCC2 bumet counter 0.016 | KCC2 sec2 inactive | HEK counter1 0.016 | KCC2 retest ouab 0.024 | HEK counter2 0.015
